Marks after values point to notes of the source that are not given here.
Assays:
factor IXa = factor IXa (Homo sapiens, UniProt P00740); assay type: biochemical; details: 20 mM MES; for k−H FIXa, association rate constant of free antithrombin / k−H FIXa, fractional wild-type value (in parentheses): absence of heparin; for k−H FIXa, association rate constant of free antithrombin / kH FIXa, association rate constant of heparin-complexed antithrombin: 5 mM CaCl2, 0.1 % PEG 8000, pH 6.0, 25°C, ±S.E.; for k−H FIXa, fractional wild-type value (in parentheses) / kH FIXa, fractional wild-type value (in parentheses): 5 mM CaCl2, pH 6.0, 25°C; for kH FIXa, association rate constant of heparin-complexed antithrombin / kH FIXa, fractional wild-type value (in parentheses): natural pentasaccharide complex
Sequence of factor IXa (P00740 47-191 limits assumed): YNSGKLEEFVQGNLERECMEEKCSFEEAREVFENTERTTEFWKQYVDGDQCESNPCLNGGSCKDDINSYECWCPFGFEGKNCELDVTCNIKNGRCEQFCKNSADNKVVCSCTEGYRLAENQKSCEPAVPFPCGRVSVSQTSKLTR
Sequence of factor IXa (P00740 227-461 limits assumed): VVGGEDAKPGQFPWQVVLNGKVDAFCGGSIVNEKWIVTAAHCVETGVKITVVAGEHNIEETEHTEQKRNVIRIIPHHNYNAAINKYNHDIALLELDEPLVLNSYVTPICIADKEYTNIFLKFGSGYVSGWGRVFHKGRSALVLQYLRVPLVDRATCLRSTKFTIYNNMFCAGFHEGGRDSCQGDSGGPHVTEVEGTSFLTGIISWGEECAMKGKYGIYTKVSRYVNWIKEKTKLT

[1] = assay type: binding; details: natural pentasaccharide; for Kd: read-out: KD,obs, I 0.04, pH 6.0, 25°C, measured directly at I 0.04 or calculated from the ionic strength dependence of KD,obs
In short: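 Recombinant His-tagged antithrombin (~100 nM), expressed in Sf9 and Ni-NTA purified, was titrated with pentasaccharide at 25°C. Binding was followed by tryptophan fluorescence enhancement (ex 280 nm, em 340 nm). Stocks were diluted extensively. Data were fit by quadratic binding equation for KD and stoichiometry.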

Rapid = assay type: binding; details: natural pentasaccharide; for Limiting rate constant at heparin saturation (k+2 + k−2): I 0.04, pH 6, 25°C; for 1/K2: 1/K2 = (K1/KD,obs) − 1
factor Xa = factor Xa (Homo sapiens, UniProt P00742); assay type: biochemical; details: for k−H FXa, association rate constant of free antithrombin / k−H FXa, fractional wild-type value (in parentheses) / Enhancement of basal reactivities with both factors Xa and IXa: absence of heparin; for k−H FXa, association rate constant of free antithrombin / k−H FXa, fractional wild-type value (in parentheses) / kH FXa, association rate constant of heparin-complexed antithrombin / kH FXa, fractional wild-type value (in parentheses): 20 mM MES; for k−H FXa, association rate constant of free antithrombin / kH FXa, association rate constant of heparin-complexed antithrombin: 5 mM CaCl2, 0.1 % PEG 8000, pH 6.0, 25°C, ±S.E.; for k−H FXa, fractional wild-type value (in parentheses) / kH FXa, fractional wild-type value (in parentheses): 5 mM CaCl2, pH 6.0, 25°C; for Enhancement of basal reactivities with both factors Xa and IXa: relative to wild-type, range covers factor Xa and factor IXa; for kH FXa, association rate constant of heparin-complexed antithrombin / kH FXa, fractional wild-type value (in parentheses): natural pentasaccharide complex
Sequence of factor Xa (P00742 41-179 limits assumed): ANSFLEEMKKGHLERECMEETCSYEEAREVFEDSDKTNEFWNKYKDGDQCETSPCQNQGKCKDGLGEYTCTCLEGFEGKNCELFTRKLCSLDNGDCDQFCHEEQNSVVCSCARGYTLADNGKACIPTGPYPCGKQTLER
Sequence of factor Xa (P00742 235-488 limits assumed): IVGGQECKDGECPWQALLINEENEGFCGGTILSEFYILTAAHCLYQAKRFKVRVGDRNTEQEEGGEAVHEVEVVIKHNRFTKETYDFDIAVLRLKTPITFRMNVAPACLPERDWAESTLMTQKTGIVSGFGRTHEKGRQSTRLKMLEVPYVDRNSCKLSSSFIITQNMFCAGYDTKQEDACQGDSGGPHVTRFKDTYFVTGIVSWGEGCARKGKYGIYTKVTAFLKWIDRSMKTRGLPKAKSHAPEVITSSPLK

Substance | k−H FIXa, association rate constant of free antithrombin (factor IXa) | k−H FIXa, fractional wild-type value (in parentheses) (factor IXa) | kH FIXa, association rate constant of heparin-complexed antithrombin (factor IXa) | kH FIXa, fractional wild-type value (in parentheses) (factor IXa) | Loss of nonionic binding energy relative to wild-type [1] [%] | Kd [1] [nM] | Limiting rate constant at heparin saturation (k+2 + k−2) (Rapid) [s⁻¹] | 1/K2 (Rapid; I 0.04, pH 6.0, 25°C) | k+2, forward conformational activation rate constant (Rapid; I 0.04, pH 6.0, 25°C, ±S.E.) [s⁻¹] | k−H FXa, association rate constant of free antithrombin (factor Xa) | k−H FXa, fractional wild-type value (in parentheses) (factor Xa) | Enhancement of basal reactivities with both factors Xa and IXa (factor Xa) | kH FXa, association rate constant of heparin-complexed antithrombin (factor Xa) | kH FXa, fractional wild-type value (in parentheses) (factor Xa) | k+2, forward conformational activation rate constant (Rapid; I 0.04, pH 6.0, 25°C, ±S.E., listed as Lys114) | k−2, reverse conformational activation rate constant (Rapid; I 0.04, pH 6.0, 25°C, ±S.E., possibly overestimated (conformational selection pathway))
KKM: His-tagged recombinant β-antithrombin variant with Arg129 mutated to Met | 6.9±0.4 × 10^1 M^−1s^−1 | 1.3 | 6.2±0.3 × 10^3 M^−1s^−1 | 0.62 | 17 | 0.16 | 1020 | 10000 | 1020 ± 120 | 1.3±0.1 × 10^3 M^−1s^−1 | 2.3 | 1.3–2.3 fold | 7.6±0.3 ×10^4 M^−1s^−1 | 0.99 | – | –
KKR (WT): Recombinant wild-type β-antithrombin (Asn135 mutated to Gln) with C-terminal 6XHis-tag, expressed in Sf9 insect cells | 5.4±0.4 × 10^1 M^−1s^−1 | 1 | – | 1 | – | – | – | 6 × 10^6 | 1140 ± 110 | 5.7±0.4 × 10^2 M^−1s^−1 | 1 | – | – | 1 | – | –
KMR: His-tagged recombinant β-antithrombin variant with Lys125 mutated to Met | 9.6±0.6 × 10^1 M^−1s^−1 | 1.8 | 6.8±0.8 × 10^3 M^−1s^−1 | 0.68 | 24 | 0.86 | 550 to 690 | 4300 | 550 ± 40 | 1.2±0.1 × 10^3 M^−1s^−1 | 2.1 | 1.3–2.3 fold | 8.1±0.3 ×10^4 M^−1s^−1 | 1.1 | – | –
MKR: His-tagged recombinant β-antithrombin variant with Lys114 mutated to Met | – | – | 2.1±0.1 × 10^3 M^−1s^−1 | 0.21 | – | 560 | 40 | 8^c | 17 ± 2 | 2.6±0.3 × 10^2 M^−1s^−1 | 0.46 | – | 6.4±0.3 ×10^4 M^−1s^−1 | 0.83 | ~ 20 s^−1 | 23±2^c s^−1

Reference: PMC6363533 (Biochemistry, 2018)
